Source: ChEMBL document CHEMBL5357072, “Structural Modification of Noscapine via Photoredox/Nickel Dual Catalysis for the Discovery of S-Phase Arresting Agents” (ACS Med Chem Lett, 2024)

tested on: A549; experiment: Antiproliferative activity against human A549 cells assessed as cell growth inhibition at 10 uM incubated for 48 hrs by CCK8 assay relative to control; type: functional; conditions: read-out: GI
Procedure, shortened: (§1)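 Single-concentration screen of six cancer cell lines. Cells were exposed to 10 μM compound and growth was measured by CCK-8 assay. Results are reported as inhibition rate at 10 μM.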

Structure (SMILES) | inhibition of growth at 10 µM [%]
COc1ccc2c(c1OC)C(=O)O[C@@H]2[C@H]1c2c(c(CCNC(=O)OC(C)(C)C)c3c(c2OC)OCO3)CCN1C(=O)OC(C)(C)C | < 5
COc1ccc2c(c1OC)C(=O)O[C@@H]2[C@H]1c2c(c(CC3CCCC3)c3c(c2OC)OCO3)CCN1C(=O)OC(C)(C)C | < 5
COc1ccc2c(c1OC)C(=O)O[C@@H]2[C@H]1c2c(c(C3CCC3)c3c(c2OC)OCO3)CCN1C(=O)OC(C)(C)C | < 5
COc1ccc2c(c1OC)C(=O)O[C@@H]2[C@H]1c2c(c(C3CCOC3)c3c(c2OC)OCO3)CCN1C(=O)OC(C)(C)C (some centres undefined) | < 5
COc1ccc2c(c1OC)C(=O)O[C@@H]2[C@H]1c2c(c(CCCc3ccccc3)c3c(c2OC)OCO3)CCN1C(=O)OC(C)(C)C | < 5
COc1ccc2c(c1OC)C(=O)O[C@@H]2[C@H]1c2c(c(C3CCC(C)(C)CC3)c3c(c2OC)OCO3)CCN1C(=O)OC(C)(C)C | < 5
COc1ccc2c(c1OC)C(=O)O[C@@H]2[C@H]1c2c(c(CC3CCN3C(=O)OC(C)(C)C)c3c(c2OC)OCO3)CCN1C(=O)OC(C)(C)C (some centres undefined) | < 5
COc1ccc2c(c1OC)C(=O)O[C@@H]2[C@H]1c2c(c(C3CCCCCC3)c3c(c2OC)OCO3)CCN1C(=O)OC(C)(C)C | < 5
CCOP(=O)(CCc1c2c(c(OC)c3c1OCO3)[C@H]([C@H]1OC(=O)c3c1ccc(OC)c3OC)N(C(=O)OC(C)(C)C)CC2)OCC | < 5

tested on: NB-4; experiment: Antiproliferative activity against human NB4 cells assessed as cell growth inhibition at 10 uM incubated for 48 hrs by CCK8 assay relative to control; type: functional; conditions: read-out: GI; procedure, shortened: as §1

Structure (SMILES) | inhibition of growth at 10 µM [%]
COc1ccc2c(c1OC)C(=O)O[C@@H]2[C@H]1c2c(c(CCNC(=O)OC(C)(C)C)c3c(c2OC)OCO3)CCN1C(=O)OC(C)(C)C | 29.9
COc1ccc2c(c1OC)C(=O)O[C@@H]2[C@H]1c2c(c(CC3CCCC3)c3c(c2OC)OCO3)CCN1C(=O)OC(C)(C)C | 20.8
COc1ccc2c(c1OC)C(=O)O[C@@H]2[C@H]1c2c(c(C3CCC3)c3c(c2OC)OCO3)CCN1C(=O)OC(C)(C)C | 13.5
COc1ccc2c(c1OC)C(=O)O[C@@H]2[C@H]1c2c(c(C3CCOC3)c3c(c2OC)OCO3)CCN1C(=O)OC(C)(C)C (some centres undefined) | 23.3
COc1ccc2c(c1OC)C(=O)O[C@@H]2[C@H]1c2c(c(CCCc3ccccc3)c3c(c2OC)OCO3)CCN1C(=O)OC(C)(C)C | 25.1
COc1ccc2c(c1OC)C(=O)O[C@@H]2[C@H]1c2c(c(C3CCC(C)(C)CC3)c3c(c2OC)OCO3)CCN1C(=O)OC(C)(C)C | 29.6
COc1ccc2c(c1OC)C(=O)O[C@@H]2[C@H]1c2c(c(CC3CCN3C(=O)OC(C)(C)C)c3c(c2OC)OCO3)CCN1C(=O)OC(C)(C)C (some centres undefined) | 13.8
COc1ccc2c(c1OC)C(=O)O[C@@H]2[C@H]1c2c(c(C3CCCCCC3)c3c(c2OC)OCO3)CCN1C(=O)OC(C)(C)C | < 5
CCOP(=O)(CCc1c2c(c(OC)c3c1OCO3)[C@H]([C@H]1OC(=O)c3c1ccc(OC)c3OC)N(C(=O)OC(C)(C)C)CC2)OCC | 6.64

tested on: MOLM-13; experiment: Antiproliferative activity against human MOLM-13 cells assessed as cell growth inhibition at 10 uM incubated for 48 hrs by CCK8 assay relative to control; type: functional; conditions: read-out: GI; procedure, shortened: as §1

Structure (SMILES) | inhibition of growth at 10 µM [%]
COc1ccc2c(c1OC)C(=O)O[C@@H]2[C@H]1c2c(c(CCNC(=O)OC(C)(C)C)c3c(c2OC)OCO3)CCN1C(=O)OC(C)(C)C | 43.5
COc1ccc2c(c1OC)C(=O)O[C@@H]2[C@H]1c2c(c(CC3CCCC3)c3c(c2OC)OCO3)CCN1C(=O)OC(C)(C)C | 51.3
COc1ccc2c(c1OC)C(=O)O[C@@H]2[C@H]1c2c(c(C3CCC3)c3c(c2OC)OCO3)CCN1C(=O)OC(C)(C)C | 40.4
COc1ccc2c(c1OC)C(=O)O[C@@H]2[C@H]1c2c(c(C3CCOC3)c3c(c2OC)OCO3)CCN1C(=O)OC(C)(C)C (some centres undefined) | 43.6
COc1ccc2c(c1OC)C(=O)O[C@@H]2[C@H]1c2c(c(CCCc3ccccc3)c3c(c2OC)OCO3)CCN1C(=O)OC(C)(C)C | 63.2
COc1ccc2c(c1OC)C(=O)O[C@@H]2[C@H]1c2c(c(C3CCC(C)(C)CC3)c3c(c2OC)OCO3)CCN1C(=O)OC(C)(C)C | 47.6
COc1ccc2c(c1OC)C(=O)O[C@@H]2[C@H]1c2c(c(CC3CCN3C(=O)OC(C)(C)C)c3c(c2OC)OCO3)CCN1C(=O)OC(C)(C)C (some centres undefined) | 43.2
COc1ccc2c(c1OC)C(=O)O[C@@H]2[C@H]1c2c(c(C3CCCCCC3)c3c(c2OC)OCO3)CCN1C(=O)OC(C)(C)C | 39.4
CCOP(=O)(CCc1c2c(c(OC)c3c1OCO3)[C@H]([C@H]1OC(=O)c3c1ccc(OC)c3OC)N(C(=O)OC(C)(C)C)CC2)OCC | 31.1

tested on: U-251; experiment: Antiproliferative activity against human U-251 cells assessed as cell growth inhibition at 10 uM incubated for 48 hrs by CCK8 assay relative to control; type: functional; conditions: read-out: GI; procedure, shortened: as §1

Structure (SMILES) | inhibition of growth at 10 µM [%]
COc1ccc2c(c1OC)C(=O)O[C@@H]2[C@H]1c2c(c(CCNC(=O)OC(C)(C)C)c3c(c2OC)OCO3)CCN1C(=O)OC(C)(C)C | < 5
COc1ccc2c(c1OC)C(=O)O[C@@H]2[C@H]1c2c(c(CC3CCCC3)c3c(c2OC)OCO3)CCN1C(=O)OC(C)(C)C | 12
COc1ccc2c(c1OC)C(=O)O[C@@H]2[C@H]1c2c(c(C3CCC3)c3c(c2OC)OCO3)CCN1C(=O)OC(C)(C)C | < 5
COc1ccc2c(c1OC)C(=O)O[C@@H]2[C@H]1c2c(c(C3CCOC3)c3c(c2OC)OCO3)CCN1C(=O)OC(C)(C)C (some centres undefined) | 32.1
COc1ccc2c(c1OC)C(=O)O[C@@H]2[C@H]1c2c(c(CCCc3ccccc3)c3c(c2OC)OCO3)CCN1C(=O)OC(C)(C)C | < 5
COc1ccc2c(c1OC)C(=O)O[C@@H]2[C@H]1c2c(c(C3CCC(C)(C)CC3)c3c(c2OC)OCO3)CCN1C(=O)OC(C)(C)C | < 5
COc1ccc2c(c1OC)C(=O)O[C@@H]2[C@H]1c2c(c(CC3CCN3C(=O)OC(C)(C)C)c3c(c2OC)OCO3)CCN1C(=O)OC(C)(C)C (some centres undefined) | < 5
COc1ccc2c(c1OC)C(=O)O[C@@H]2[C@H]1c2c(c(C3CCCCCC3)c3c(c2OC)OCO3)CCN1C(=O)OC(C)(C)C | 20.5
CCOP(=O)(CCc1c2c(c(OC)c3c1OCO3)[C@H]([C@H]1OC(=O)c3c1ccc(OC)c3OC)N(C(=O)OC(C)(C)C)CC2)OCC | < 5

tested on: HeLa; experiment: Antiproliferative activity against human HeLa cells assessed as cell growth inhibition at 10 uM incubated for 48 hrs by CCK8 assay relative to control; type: functional; conditions: read-out: GI; procedure, shortened: as §1

Structure (SMILES) | inhibition of growth at 10 µM [%]
COc1ccc2c(c1OC)C(=O)O[C@@H]2[C@H]1c2c(c(CCNC(=O)OC(C)(C)C)c3c(c2OC)OCO3)CCN1C(=O)OC(C)(C)C | < 5
COc1ccc2c(c1OC)C(=O)O[C@@H]2[C@H]1c2c(c(CC3CCCC3)c3c(c2OC)OCO3)CCN1C(=O)OC(C)(C)C | < 5
COc1ccc2c(c1OC)C(=O)O[C@@H]2[C@H]1c2c(c(C3CCC3)c3c(c2OC)OCO3)CCN1C(=O)OC(C)(C)C | < 5
COc1ccc2c(c1OC)C(=O)O[C@@H]2[C@H]1c2c(c(C3CCOC3)c3c(c2OC)OCO3)CCN1C(=O)OC(C)(C)C (some centres undefined) | < 5
COc1ccc2c(c1OC)C(=O)O[C@@H]2[C@H]1c2c(c(CCCc3ccccc3)c3c(c2OC)OCO3)CCN1C(=O)OC(C)(C)C | < 5
COc1ccc2c(c1OC)C(=O)O[C@@H]2[C@H]1c2c(c(C3CCC(C)(C)CC3)c3c(c2OC)OCO3)CCN1C(=O)OC(C)(C)C | < 5
COc1ccc2c(c1OC)C(=O)O[C@@H]2[C@H]1c2c(c(CC3CCN3C(=O)OC(C)(C)C)c3c(c2OC)OCO3)CCN1C(=O)OC(C)(C)C (some centres undefined) | < 5
COc1ccc2c(c1OC)C(=O)O[C@@H]2[C@H]1c2c(c(C3CCCCCC3)c3c(c2OC)OCO3)CCN1C(=O)OC(C)(C)C | < 5
CCOP(=O)(CCc1c2c(c(OC)c3c1OCO3)[C@H]([C@H]1OC(=O)c3c1ccc(OC)c3OC)N(C(=O)OC(C)(C)C)CC2)OCC | < 5

tested on: JeKo-1; experiment: Antiproliferative activity against human JeKo-1 cells assessed as cell growth inhibition at 10 uM incubated for 48 hrs by CCK8 assay relative to control; type: functional; conditions: read-out: GI; procedure, shortened: as §1

Structure (SMILES) | inhibition of growth at 10 µM [%]
COc1ccc2c(c1OC)C(=O)O[C@@H]2[C@H]1c2c(c(CCNC(=O)OC(C)(C)C)c3c(c2OC)OCO3)CCN1C(=O)OC(C)(C)C | 14
COc1ccc2c(c1OC)C(=O)O[C@@H]2[C@H]1c2c(c(CC3CCCC3)c3c(c2OC)OCO3)CCN1C(=O)OC(C)(C)C | 6.68
COc1ccc2c(c1OC)C(=O)O[C@@H]2[C@H]1c2c(c(C3CCC3)c3c(c2OC)OCO3)CCN1C(=O)OC(C)(C)C | < 5
COc1ccc2c(c1OC)C(=O)O[C@@H]2[C@H]1c2c(c(C3CCOC3)c3c(c2OC)OCO3)CCN1C(=O)OC(C)(C)C (some centres undefined) | 20.8
COc1ccc2c(c1OC)C(=O)O[C@@H]2[C@H]1c2c(c(CCCc3ccccc3)c3c(c2OC)OCO3)CCN1C(=O)OC(C)(C)C | 13.7
COc1ccc2c(c1OC)C(=O)O[C@@H]2[C@H]1c2c(c(C3CCC(C)(C)CC3)c3c(c2OC)OCO3)CCN1C(=O)OC(C)(C)C | 7.49
COc1ccc2c(c1OC)C(=O)O[C@@H]2[C@H]1c2c(c(CC3CCN3C(=O)OC(C)(C)C)c3c(c2OC)OCO3)CCN1C(=O)OC(C)(C)C (some centres undefined) | 12.9
COc1ccc2c(c1OC)C(=O)O[C@@H]2[C@H]1c2c(c(C3CCCCCC3)c3c(c2OC)OCO3)CCN1C(=O)OC(C)(C)C | 10.3
CCOP(=O)(CCc1c2c(c(OC)c3c1OCO3)[C@H]([C@H]1OC(=O)c3c1ccc(OC)c3OC)N(C(=O)OC(C)(C)C)CC2)OCC | 12.1
